Assay results as given in PubChem BioAssay.
Active and inactive are the calls of the source.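 Rule for the calls, unless noted: active = GFP response above 150% of the DMSO level; inconclusive = fewer than 70 events counted for a yeast strain; inactive = the rest.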

Key:
[1] = hit retest on RPL19A-GFP reporter strain – cell-based, S. cerevisiae, flow cytometry, cherry picks, mother/daughter gates, confirmation (AID 2270;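 active = GFP response below 50% of the DMSO control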); details: 3 h, at 10 µM, stronger effect = lower value, 100 = same GFP as DMSO wells
[2] = yeast TOR pathway reporter LAP4-GFP change – cell-based, cherry picks, flow cytometry, mother/daughter gates, confirmation (AID 2271;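 active = GFP response above 150% of the DMSO control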;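 note: ratio of sample to DMSO plate mean so 100% equals DMSO level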); details: S. cerevisiae LAP4-GFP strain, 3 h, at 10 µM, stronger effect = higher value, 100 means same as DMSO control
Procedure, shortened: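 System: GFP-fusion yeast strain; Incubation: compound exposure 3 h at 30 °C, end-over-end rotation; Measured by: GFP by flow cytometry; Read-out: median GFP fluorescence as percent of plate-mean DMSO wells; Medium: synthetic complete (SC) yeast growth medium; Compound: single test-compound dose, 10 µM final; Benchmarks: DMSO-only negative wells, rapamycin 400 ng/mL positive wells.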

[3] = TOR pathway reporter MEP2-GFP, retest of hits – S. cerevisiae, flow cytometry GFP, cherry picks, confirmation (AID 2272;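 active = GFP response above 150% of the DMSO control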;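 note: ratio of well signal to plate DMSO mean so 100% equals DMSO level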); details: S. cerevisiae MEP2-GFP strain, 3 h, at 10 µM, stronger effect = higher value
[4] = yeast AGP1-GFP fluorescence change, single-dose – cell-based, flow cytometry, S. cerevisiae, cherry picks, confirmation (AID 2273);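 note: median GFP channel fluorescence over the whole cell population gate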; details: S. cerevisiae AGP1-GFP strain, 3 h, at 10 µM
[5] = TOR pathway CIT2 reporter hit retest – S. cerevisiae, GFP fusion, cherry picks, mother/daughter gates, confirmation (AID 2274); details: S. cerevisiae CIT2-GFP strain, flow cytometry, 3 h, at 10 µM, stronger effect = higher value
[6] = measured here: daughter cell gate
[7] = measured here: mother cell gate
[8] = measured here: daughter cell gate response
[9] = measured here: mother cell gate response

Structure (SMILES) | GFP response vs DMSO [1] | GFP response vs DMSO [1, 6] [%] | GFP response vs DMSO [1, 7] [%] | GFP response relative to DMSO [2] | GFP response relative to DMSO [2, 8] [%] | GFP response relative to DMSO [2, 9] [%] | GFP response vs DMSO [3] | GFP response, % of DMSO [4] | GFP response, % of DMSO [5] | GFP response, % of DMSO [5, 6] [%] | GFP response, % of DMSO [5, 7] [%]
COc1ccc(NC(=O)Nc2ccon2)c(OC)c1 | 101% (inactive) | 102 | 99.5 | 95.7% (inactive) | 94.2 | 95.2 | 99% (inactive) | 106% (inactive) | 103% (inactive) | 99.2 | 101
O=C(Oc1c(Cl)cc(Cl)c2cccnc12)c1cccc([N+](=O)[O-])c1 | 106% (inactive) | 92.9 | 108 | 244% (active) | 183 | 236 | 133% (inactive) | 101% (inactive) | 134% (inactive) | 121 | 131
CCCc1[nH]nc2c1C(c1ccc(OCCN3CCOCC3)c(OC)c1)C(C#N)=C(N)O2 (configuration not stated) | 96.6% (inactive) | 96.4 | 98.2 | 97.9% (inactive) | 99.2 | 96.1 | 102% (inactive) | 93.9% (inactive) | 101% (inactive) | 103 | 101
CCOC(=O)C1CCCN(c2c(C(=O)c3ccccc3)cnc3ccccc23)C1 (configuration not stated) | 99.3% (inactive) | 98.8 | 102 | 91.9% (inactive) | 90.7 | 89.7 | 97.5% (inactive) | 101% (inactive) | 104% (inactive) | 104 | 101
O=C(Nc1ccc(Cl)cc1Cl)c1cccc(N2C(=O)C=CC2=O)c1 | 76.5% (inactive) | 70.3 | 65.5 | 204% (active) | 123 | 179 | 111% (inactive) | 99.1% (inactive) | 96.9% (inactive) | 105 | 80.7
COc1ccc(NC2=C(Cl)C(=O)N(CCc3ccccc3)C2=O)cc1 | 98.7% (inactive) | 99.3 | 99.2 | 97.7% (inactive) | 99.3 | 96.5 | 104% (inactive) | 103% (inactive) | 102% (inactive) | 102 | 103
Clc1ccc(OCCn2cnc3ccccc32)c(Cl)c1 | 87.5% (inactive) | 82.3 | 89.4 | 134% (inactive) | 123 | 142 | 89.9% (inactive) | 92.7% (inactive) | 82.6% (inactive) | 80.7 | 84.3
Cc1n[nH]c(C)c1N1C(=O)c2cccc3cc(Br)cc(c23)C1=O | 95.2% (inactive) | 95.9 | 97 | 99.5% (inactive) | 99.1 | 99.4 | 99% (inactive) | 105% (inactive) | 102% (inactive) | 101 | 99.3
CC1=NOC(=O)/C1=C\c1ccc(-c2cc(Cl)ccc2Cl)o1 | 97.1% (inactive) | 93.9 | 91.6 | 195% (active) | 176 | 186 | 118% (inactive) | 100% (inactive) | 114% (inactive) | 121 | 102
CCN(CC(=O)NC(C)(C)C)C(=O)COc1c(Cl)cc(Cl)c2ccc(C)nc12 | 100% (inactive) | 101 | 99.7 | 127% (inactive) | 121 | 125 | 126% (inactive) | 102% (inactive) | 108% (inactive) | 111 | 100
O=C(Nc1ccccc1C(=O)O)c1ccccc1 | 100% (inactive) | 99.8 | 101 | 100% (inactive) | 102 | 97.5 | 102% (inactive) | 98.9% (inactive) | 99.3% (inactive) | 102 | 98
C(=N\Nc1ccccn1)/c1c[nH]c2ccccc12 | 103% (inactive) | 102 | 104 | 97% (inactive) | 95.9 | 96.2 | 101% (inactive) | 104% (inactive) | 100% (inactive) | 99.2 | 98.1
CC(=O)NC1(C(F)(F)F)C(=O)Nc2c1c(=O)[nH]c(=O)n2CCc1ccccc1 (configuration not stated) | 99.6% (inactive) | 98.4 | 98.6 | 97% (inactive) | 97.5 | 97.3 | 107% (inactive) | 95.7% (inactive) | 88.6% (inactive) | 90.2 | 88.2
COc1ccc(-c2csc(NC(=O)CSc3nc(C)nc4sc(C(=O)O)c(C)c34)n2)cc1 | 100% (inactive) | 99 | 100 | 85.4% (inactive) | 87.9 | 89 | 102% (inactive) | 104% (inactive) | 102% (inactive) | 99.7 | 103
O=[N+]([O-])c1ccc(N2CCN(CCO)CC2)cc1Sc1ccccn1 | 97.8% (inactive) | 99.5 | 98 | 94.1% (inactive) | 96 | 95.4 | 99.3% (inactive) | 96.1% (inactive) | 101% (inactive) | 101 | 102
CN(C(=O)c1ccccc1Cl)c1ccccc1 | 100% (inactive) | 100 | 98.8 | 94.1% (inactive) | 96 | 93.4 | 97.2% (inactive) | 103% (inactive) | 101% (inactive) | 103 | 102
COc1ccc(-c2csc(Nc3ncccc3C)n2)cc1 | 95.6% (inactive) | 92.1 | 95.3 | 107% (inactive) | 104 | 109 | 98.3% (inactive) | 88.6% (inactive) | 103% (inactive) | 105 | 99.7
Cc1cc(OCc2ccc(C(=O)NN=C3CCCC3)cc2)ccc1Cl | 103% (inactive) | 98.7 | 96.1 | 132% (inactive) | 116 | 135 | 120% (inactive) | 101% (inactive) | 95.2% (inactive) | 91.5 | 89.1
CC(C)C(=O)Nc1ccc(NC(=O)c2cc3ccccc3o2)cc1 | 99.6% (inactive) | 100 | 98.6 | 102% (inactive) | 101 | 102 | 99.3% (inactive) | 99.1% (inactive) | 100% (inactive) | 97.6 | 100
O=C(CN1CCCC1)Nc1cc(C(F)(F)F)cc(C(F)(F)F)c1 | 101% (inactive) | 110 | 100 | 98.9% (inactive) | 102 | 98.4 | 68.3% (inactive) | 102% (inactive) | 98.6% (inactive) | 99.3 | 97.1
COc1cccc(/C=N/Nc2nc(-c3cccnc3)nc3ccccc23)c1 | 94.7% (inactive) | 93.3 | 93.5 | 104% (inactive) | 101 | 106 | 106% (inactive) | 101% (inactive) | 103% (inactive) | 103 | 100
COc1cccc(C(=O)N/N=C(\CC(C)C)c2ccccc2)c1 | 97.8% (inactive) | 97 | 97.7 | 100% (inactive) | 101 | 102 | 103% (inactive) | 98.4% (inactive) | 101% (inactive) | 103 | 103
COc1ccc(NC(=O)/C(Cl)=C(/Cl)S(=O)Cc2ccccc2)cn1 (configuration not stated) | 104% (inactive) | 114 | 95.5 | 262% (active) | 227 | 243 | 118% (inactive) | 103% (inactive) | 114% (inactive) | 134 | 99.1
Cc1cccc(CSCc2ccc(C(=O)NC(C)C)o2)c1 | 101% (inactive) | 98.1 | 101 | 99.5% (inactive) | 95.9 | 99.4 | 96.8% (inactive) | 101% (inactive) | 102% (inactive) | 103 | 99.3
CC(NCCS(=O)(=O)c1ccc(Cl)cc1)c1cccc(Cl)c1 (configuration not stated) | 95.1% (inactive) | 96.4 | 94 | 97.7% (inactive) | 96 | 99.5 | 106% (inactive) | 98.2% (inactive) | 97.2% (inactive) | 97.6 | 98.2
COc1ccc(C(=O)/C=C2/C(=O)Nc3ccccc32)cc1OC | 98.2% (inactive) | 98.8 | 99.3 | 97.7% (inactive) | 96.5 | 97.5 | 99.5% (inactive) | 97.5% (inactive) | 95% (inactive) | 94.6 | 93.3
COc1cc(/C=C2\C(=O)ON=C2c2ccc(Cl)cc2)ccc1O | 105% (inactive) | 106 | 99.4 | 126% (inactive) | 122 | 128 | 102% (inactive) | 100% (inactive) | 108% (inactive) | 114 | 99.8
